Measured values: ChEMBL document CHEMBL1129356, “Novel 3,7-diheterabicyclo[3.3.1]nonanes that possess predominant class III antiarrhythmic activity in 1-4 day post infarction dog models: X-ray diffraction analysis of 3-[4-(1H-imidazol-1-yl)benzoyl]-7-isopropyl-3,7-diazabicyclo[3.3.1]nona ne dihydroperchlorate” (1996)
The source made the active and inactive calls.

Experiments:
Canis familiaris [1] = assay: Tested for antiarrhythmic property by measuring ability to decrease heart rate(drug free) is compared to Lidocaine using doses (3 and 6 mg/kg).; format: functional, Canis lupus familiaris
Method in brief: (§1)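 Mongrel dogs (about 12–25 kg), 1–4 days after coronary occlusion infarction, under sodium pentobarbital (~30 mg/kg) with 12-lead ECG monitoring. Agents and lidocaine were given iv at 3 and 6 mg/kg. Programmed ventricular stimulation was applied at baseline, about 2–5 min after each dose, and at 30 min. SVT was defined as ≥250 beats/min lasting ≥30 s. Pre means drug-free; post means after dosing.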

Canis familiaris [2] = assay: Antiarrhythmic property ventricular effective refractory period(post drug) is compared to lidocaine(2) using doses(3 and 6 mg/kg); format: functional, Canis lupus familiaris, Heart; method in brief: as §1
Canis familiaris [3] = assay: Tested for antiarrhythmic property by measuring ability to decrease Mean blood pressure(post drug) is compared to Lidocaine using doses(3 and 6 mg/kg); format: functional, Canis lupus familiaris; method in brief: as §1
Canis familiaris [4] = assay: Antiarrhythmic property is compared to lidocaine(2) using doses(3 and 6 mg/kg). Time required for the ventricular myocardium to undergo depolarization and repolarization ((post drug); format: functional, Canis lupus familiaris; method in brief: as §1
Canis familiaris [5] = assay: Antiarrhythmic property A-V nodal conduction time(drug free) is compared to lidocaine(2) using doses(3 and 6 mg/kg); format: functional, Canis lupus familiaris, Heart; method in brief: as §1
Canis familiaris [6] = assay: Tested for antiarrhythmic property by measuring ability to decrease Mean blood pressure (drug free) is compared to Lidocaine using doses(3 and 6 mg/kg).; format: functional, Canis lupus familiaris; method in brief: as §1
Canis familiaris [7] = assay: Antiarrhythmic property is compared to lidocaine(2) using doses(3 and 6 mg/kg). Time required for the ventricular myocardium to undergo depolarization and repolarization (drug free); format: functional, Canis lupus familiaris; method in brief: as §1
Canis familiaris [8] = assay: Tested for antiarrhythmic property by measuring ability to decrease heart rate(post drug) is compared to Lidocaine using doses(3 and 6 mg/kg).; format: functional, Canis lupus familiaris; method in brief: as §1
Canis familiaris [9] = assay: Antiarrhythmic property ventricular effective refractory period(drug free) is compared to lidocaine(2) using doses(3 and 6 mg/kg); format: functional, Canis lupus familiaris, Heart; method in brief: as §1
Canis familiaris [10] = assay: Antiarrhythmic property A-V nodal conduction time(post drug) is compared to lidocaine(2) using doses(3 and 6 mg/kg); format: functional, Canis lupus familiaris, Heart; method in brief: as §1
Canis familiaris [11] = assay: Antiarrhythmic properties are compared to lidocaine(2) using doses(3 and 6 mg/kg).Tested for time required for the ventricular myocardium to undergo depolarization and repolarization (drug free); No effect; format: functional, organism-based; set-up: dose 6 mg/kg; details: Canis lupus familiaris; method in brief: as §1
Canis familiaris [12] = assay: (§2) Antiarrhythmic properties are compared to lidocaine(2) using doses(3 and 6 mg/kg). Time required for the ventricular myocardium to undergo depolarization and repolarization ((post drug); No effect; format: functional, organism-based; set-up: dose 6 mg/kg; details: Canis lupus familiaris; method in brief: as §1
Canis familiaris [13] = assay: (§3) Antiarrhythmic properties are compared to lidocaine(2) using doses(3 and 6 mg/kg) measures His-Purkinje conduction time(drug free); No effect; format: functional, organism-based; set-up: dose 6 mg/kg; details: Canis lupus familiaris; His-Purkinje system; method in brief: as §1
Canis familiaris [14] = assay: (§4) Antiarrhythmic property A-V nodal conduction time(drug free) is compared to lidocaine(2) using doses(3 and 6 mg/kg); No effect; format: functional, organism-based; set-up: dose 6 mg/kg; details: Canis lupus familiaris; Heart; method in brief: as §1
Canis familiaris [15] = assay: Antiarrhythmic properties are compared to lidocaine(2) using doses(3 and 6 mg/kg) measures His-Purkinje conduction time(post drug); No effect; format: functional, organism-based; set-up: dose 6 mg/kg; details: Canis lupus familiaris; His-Purkinje system; method in brief: as §1
Canis familiaris [16] = assay: Antiarrhythmic properties are compared to lidocaine(2) using doses(3 and 6 mg/kg) ventricular effective refractory period(drug free); No effect; format: functional, organism-based; set-up: dose 6 mg/kg; details: Canis lupus familiaris; Heart; method in brief: as §1
Canis familiaris [17] = assay: Antiarrhythmic properties are compared to lidocaine(2) using doses(3 and 6 mg/kg) ventricular effective refractory period(post drug); No effect; format: functional, organism-based; set-up: dose 6 mg/kg; details: Canis lupus familiaris; Heart; method in brief: as §1
Canis familiaris [18] = assay: (§5) Antiarrhythmic property A-V nodal conduction time(post drug) is compared to lidocaine(2) using dose (3 and 6 mg/kg); No effect; format: functional, organism-based; set-up: dose 6 mg/kg; details: Canis lupus familiaris; Heart; method in brief: as §1
Canis familiaris [19] = assay: as §3; format: functional, organism-based; set-up: dose 6 mg/kg; details: Canis lupus familiaris; His-Purkinje system; method in brief: as §1; remark: listed apart in the source
Canis familiaris [20] = assay: Antiarrhythmic properties are compared to lidocaine(2) using doses(3 and 6 mg/kg). Tested for time required for the ventricular myocardium to undergo depolarization and repolarization ((post drug); No effect; format: functional, organism-based; set-up: dose 6 mg/kg; details: Canis lupus familiaris; method in brief: as §1
Canis familiaris [21] = assay: (§6) Antiarrhythmic properties are compared to lidocaine(2) using doses(3 and 6 mg/kg). Time required for the ventricular myocardium to undergo depolarization and repolarization (drug free); No effect; format: functional, organism-based; set-up: dose 6 mg/kg; details: Canis lupus familiaris; method in brief: as §1
Canis familiaris [22] = assay: Antiarrhythmic property His-Purkinje conduction time(post drug) is compared to lidocaine(2) using dose(3 and 6 mg/kg); No effect; format: functional, organism-based; set-up: dose 6 mg/kg; details: Canis lupus familiaris; His-Purkinje system; method in brief: as §1
Canis familiaris [23] = assay: (§7) Antiarrhythmic property Nonsustained ventricular tachycardia is compared to lidocaine(2) using dose of (3 and 6 mg/kg); format: functional, Canis lupus familiaris, Heart
Method in brief: (§8)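 Mongrel dogs (~12–25 kg), 1–4 days after coronary occlusion leaving a surviving epicardial rim, anesthetized with sodium pentobarbital (~30 mg/kg). 12-lead ECG monitored throughout. Agent given iv at 3 and 6 mg/kg. Parameters recorded before (drug free) and after dosing. Programmed electrical stimulation tested SVT inducibility (≥250 beats/min, ≥30 s) at baseline, ~2–5 min after each dose, and at 30 min.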

Canis familiaris [24] = assay: as §5; format: functional, organism-based; set-up: dose 6 mg/kg; details: Canis lupus familiaris; Heart; method in brief: as §8; remark: listed apart in the source
Canis familiaris [25] = assay: Antiarrhythmic property compared to lidocaine(2) using doses(3 and 6 mg/kg). Time required for the ventricular myocardium to undergo depolarization and repolarization ((post drug); No effect; format: functional, organism-based; set-up: dose 6 mg/kg; details: Canis lupus familiaris; method in brief: as §1
Canis familiaris [26] = assay: as §4; format: functional, organism-based; set-up: dose 6 mg/kg; details: Canis lupus familiaris; Heart; method in brief: as §8; remark: listed apart in the source
Canis familiaris [27] = assay: Antiarrhythmic property Heart rate (post drug) is compared to Lidocaine using doses(3 and 6 mg/kg). system.; format: functional, Canis lupus familiaris; method in brief: as §8
Canis familiaris [28] = assay: Antiarrhythmic property compared to lidocaine(2) using doses(3 and 6 mg/kg). Time required for the ventricular myocardium to undergo depolarization and repolarization (drug free); No effect; format: functional, organism-based; set-up: dose 6 mg/kg; details: Canis lupus familiaris; method in brief: as §1
Canis familiaris [29] = assay: Antiarrhythmic property Heart rate (drug free) is compared to Lidocaine using doses (3 and 6 mg/kg).; format: functional, Canis lupus familiaris; method in brief: as §8
Canis familiaris [30] = assay: Antiarrhythmic property His-Purkinje conduction time(drug free) is compared to lidocaine(2) using doses(3 and 6 mg/kg); No effect; format: functional, organism-based; set-up: dose 6 mg/kg; details: Canis lupus familiaris; His-Purkinje system; method in brief: as §1
Canis familiaris [31] = assay: Antiarrhythmic property Mean blood pressure (drug free) is compared to Lidocaine using doses(3 and 6 mg/kg).; format: functional, Canis lupus familiaris; method in brief: as §8
Canis familiaris [32] = assay: Antiarrhythmic property ventricular effective refractory period(post drug) is compared to lidocaine(2) using doses(3 and 6 mg/kg); No effect; format: functional, organism-based; set-up: dose 6 mg/kg; details: Canis lupus familiaris; Heart; method in brief: as §8
Canis familiaris [33] = assay: Antiarrhythmic property ventricular effective refractory period(drug free) is compared to lidocaine(2) using doses(3 and 6 mg/kg); No effect; format: functional, organism-based; set-up: dose 6 mg/kg; details: Canis lupus familiaris; Heart; method in brief: as §8
Canis familiaris [34] = assay: Antiarrhythmic property Mean blood pressure(post drug) is compared to Lidocaine using doses(3 and 6 mg/kg); format: functional, Canis lupus familiaris; method in brief: as §8
Canis familiaris [35] = assay: as §6; format: functional, organism-based; set-up: dose 6 mg/kg; details: Canis lupus familiaris; method in brief: as §8; remark: listed apart in the source
Canis familiaris [36] = assay: Antiarrhythmic property is compared to lidocaine(2) using doses(3 and 6 mg/kg). Time required for the ventricular myocardium to undergo depolarization and repolarization ((post drug); No effect; format: functional, organism-based; set-up: dose 6 mg/kg; details: Canis lupus familiaris; method in brief: as §8
Canis familiaris [37] = assay: Antiarrhythmic property is compared to lidocaine(2) using doses(3 and 6 mg/kg). Time required for the ventricular myocardium to undergo depolarization and repolarization (drug free); No effect; format: functional, organism-based; set-up: dose 6 mg/kg; details: Canis lupus familiaris; method in brief: as §8
Canis familiaris [38] = assay: as §2; format: functional, organism-based; set-up: dose 6 mg/kg; details: Canis lupus familiaris; method in brief: as §8; remark: listed apart in the source
Canis familiaris [39] = assay: Tested for antiarrhythmic property by measuring ability to decrease Mean blood pressure (post drug) is compared to Lidocaine using doses(3 and 6 mg/kg); format: functional, Canis lupus familiaris; method in brief: as §1
Canis familiaris [40] = assay: as §7; format: functional, Canis lupus familiaris, Heart; method in brief: as §1; remark: listed apart in the source

CC(C)N1CC2CC(CN(C(=O)c3ccc([N+](=O)[O-])cc3)C2)C1.Cl
HR (Canis familiaris [1]): 130 beats min-1
VERP (Canis familiaris [2]): 230 ms
MBP (Canis familiaris [3]): 75 mmHg
QT (Canis familiaris [4]): 260 ms
AH interval (Canis familiaris [5]): 60 ms
MBP (Canis familiaris [6]): 95 mmHg
QT (Canis familiaris [7]): 220 ms
HR (Canis familiaris [8]): 100 beats min-1
NSVT (Canis familiaris [9]): 6 mg/kg
VERP (Canis familiaris [9]): 160 ms
AH interval (Canis familiaris [10]): 75 ms

CC(C)N1CC2CC(CN(C(=O)c3ccc(NS(C)(=O)=O)cc3)C2)C1
OT interval (Canis familiaris [11]): inactive
OT (Canis familiaris [12]): inactive
HV interval (Canis familiaris [13]): inactive
AH interval (Canis familiaris [14]): inactive
NE (Canis familiaris [14]): inactive
HV interval (Canis familiaris [15]): inactive
HV interval (Canis familiaris [16]): inactive
VERP (Canis familiaris [16]): inactive
VERP (Canis familiaris [17]): inactive
AH interval (Canis familiaris [18]): inactive
HV interval (Canis familiaris [19]): inactive
OT interval (Canis familiaris [20]): inactive
OT (Canis familiaris [21]): inactive

c1ccc(CN2CC3CN(CC4CC4)CC(C2)C32SCCS2)cc1
HV interval (Canis familiaris [22]): inactive
NSVT (Canis familiaris [23]): 3 mg/kg
AH interval (Canis familiaris [24]): inactive
QT (Canis familiaris [25]): inactive
AH interval (Canis familiaris [26]): inactive
HR (Canis familiaris [27]): 148 beats min-1
QT (Canis familiaris [28]): inactive
HR (Canis familiaris [29]): 148 beats min-1
HV interval (Canis familiaris [30]): inactive
MBP (Canis familiaris [31]): 105 mmHg
VERP (Canis familiaris [32]): inactive
VERP (Canis familiaris [33]): inactive
MBP (Canis familiaris [34]): 105 mmHg

c1ccc(CN2CC3CSCC(C3)C2)cc1
QT (Canis familiaris [35]): inactive
AH interval (Canis familiaris [24]): inactive
AH interval (Canis familiaris [26]): inactive
QT (Canis familiaris [36]): inactive
QT (Canis familiaris [37]): inactive
VERP (Canis familiaris [32]): inactive
VERP (Canis familiaris [33]): inactive
QT (Canis familiaris [38]): inactive

CC(C)N1CC2CC(CN(C(=O)c3ccc(N)cc3)C2)C1.Cl.Cl
HR (Canis familiaris [1]): 130 beats min-1
VERP (Canis familiaris [2]): 220 ms
MBP (Canis familiaris [3]): 77 mmHg
QT (Canis familiaris [4]): 220 ms
AH interval (Canis familiaris [5]): 55 ms
MBP (Canis familiaris [6]): 100 mmHg
QT (Canis familiaris [7]): 210 ms
HR (Canis familiaris [8]): 115 beats min-1
NSVT (Canis familiaris [9]): 6 mg/kg
AH interval (Canis familiaris [10]): 65 ms

CC(C)N1CC2CC(CN(C(=O)c3ccc(NS(C)(=O)=O)cc3)C2)C1.Cl
MBP (Canis familiaris [39]): 95 mmHg
HR (Canis familiaris [1]): 150 beats min-1
NSVT (Canis familiaris [40]): 6 mg/kg
MBP (Canis familiaris [6]): 95 mmHg
HR (Canis familiaris [8]): 150 beats min-1
